One compound from paper PMC3611965 (Nuclear medicine and biology, 2012) can be followed below.

Data set [1] can be described thus: MDCK passive permeability. In kind it is in vitro ADME. Particulars: dog.
Data set [2] has as its target T1, FAAH (Mus musculus, UniProt O08914).
T1 sequence (O08914 1-579): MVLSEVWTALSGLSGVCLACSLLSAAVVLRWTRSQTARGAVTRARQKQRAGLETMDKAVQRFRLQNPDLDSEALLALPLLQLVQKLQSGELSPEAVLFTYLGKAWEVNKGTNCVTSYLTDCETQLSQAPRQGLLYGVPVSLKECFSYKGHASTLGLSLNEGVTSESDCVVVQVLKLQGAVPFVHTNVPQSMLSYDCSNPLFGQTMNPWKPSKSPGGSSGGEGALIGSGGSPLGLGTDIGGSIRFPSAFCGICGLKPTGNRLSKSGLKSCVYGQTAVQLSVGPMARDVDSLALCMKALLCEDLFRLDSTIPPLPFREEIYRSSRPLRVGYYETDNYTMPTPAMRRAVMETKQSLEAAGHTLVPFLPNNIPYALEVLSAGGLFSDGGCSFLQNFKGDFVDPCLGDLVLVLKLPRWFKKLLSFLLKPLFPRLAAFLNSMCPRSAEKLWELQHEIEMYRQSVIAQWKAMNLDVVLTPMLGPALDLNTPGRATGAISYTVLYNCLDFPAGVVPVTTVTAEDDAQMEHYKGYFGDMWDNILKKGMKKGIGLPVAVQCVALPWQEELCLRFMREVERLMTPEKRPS
Description: in vivo competitive ABPP of brains of treated mice. Particulars: C57Bl/6 mice, 10 mg/kg i.p. or p.o., 1 h, gel-based ABPP. The method, boiled down:
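Wild-type C57Bl/6J mice got test compound or vehicle (18:1:1 PBS:Emulphor:ethanol) and were killed after 1 h. Half-brains were frozen in liquid N2, washed in cold PBS, dounce-homogenized and sonicated, then spun at 1000×g (10 min, 4 °C) and 145,000×g (45 min, 4 °C) into soluble and membrane fractions. These were diluted to 1 mg/mL and labelled with FP-Rh (30 min, 37 °C) for SDS-PAGE fluorescence profiling.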

In data set [3] the target is T1, FAAH. Description: in vitro competitive ABPP. In kind it is biochemical. The method, boiled down:
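Wild-type C57Bl/6J mouse brain membrane fractions (1 mg/mL total protein) were preincubated with varying test compound concentrations for 30 min at 37 °C. FP-Rh was then added (50 μM stock in DMSO) for another 30 min at 37 °C. Samples were quenched in SDS loading buffer and run on SDS-PAGE with in-gel fluorescence scanning. IC50 was calculated from band fluorescence.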

The next data set deals with MDR1 (Homo sapiens, UniProt P08183). Kind of data set: MDR1 efflux ratio. In kind it is in vitro ADME. As to conditions: MDCK-MDR1.
Chain of MDR1 (P08183 whole entry, species assumed): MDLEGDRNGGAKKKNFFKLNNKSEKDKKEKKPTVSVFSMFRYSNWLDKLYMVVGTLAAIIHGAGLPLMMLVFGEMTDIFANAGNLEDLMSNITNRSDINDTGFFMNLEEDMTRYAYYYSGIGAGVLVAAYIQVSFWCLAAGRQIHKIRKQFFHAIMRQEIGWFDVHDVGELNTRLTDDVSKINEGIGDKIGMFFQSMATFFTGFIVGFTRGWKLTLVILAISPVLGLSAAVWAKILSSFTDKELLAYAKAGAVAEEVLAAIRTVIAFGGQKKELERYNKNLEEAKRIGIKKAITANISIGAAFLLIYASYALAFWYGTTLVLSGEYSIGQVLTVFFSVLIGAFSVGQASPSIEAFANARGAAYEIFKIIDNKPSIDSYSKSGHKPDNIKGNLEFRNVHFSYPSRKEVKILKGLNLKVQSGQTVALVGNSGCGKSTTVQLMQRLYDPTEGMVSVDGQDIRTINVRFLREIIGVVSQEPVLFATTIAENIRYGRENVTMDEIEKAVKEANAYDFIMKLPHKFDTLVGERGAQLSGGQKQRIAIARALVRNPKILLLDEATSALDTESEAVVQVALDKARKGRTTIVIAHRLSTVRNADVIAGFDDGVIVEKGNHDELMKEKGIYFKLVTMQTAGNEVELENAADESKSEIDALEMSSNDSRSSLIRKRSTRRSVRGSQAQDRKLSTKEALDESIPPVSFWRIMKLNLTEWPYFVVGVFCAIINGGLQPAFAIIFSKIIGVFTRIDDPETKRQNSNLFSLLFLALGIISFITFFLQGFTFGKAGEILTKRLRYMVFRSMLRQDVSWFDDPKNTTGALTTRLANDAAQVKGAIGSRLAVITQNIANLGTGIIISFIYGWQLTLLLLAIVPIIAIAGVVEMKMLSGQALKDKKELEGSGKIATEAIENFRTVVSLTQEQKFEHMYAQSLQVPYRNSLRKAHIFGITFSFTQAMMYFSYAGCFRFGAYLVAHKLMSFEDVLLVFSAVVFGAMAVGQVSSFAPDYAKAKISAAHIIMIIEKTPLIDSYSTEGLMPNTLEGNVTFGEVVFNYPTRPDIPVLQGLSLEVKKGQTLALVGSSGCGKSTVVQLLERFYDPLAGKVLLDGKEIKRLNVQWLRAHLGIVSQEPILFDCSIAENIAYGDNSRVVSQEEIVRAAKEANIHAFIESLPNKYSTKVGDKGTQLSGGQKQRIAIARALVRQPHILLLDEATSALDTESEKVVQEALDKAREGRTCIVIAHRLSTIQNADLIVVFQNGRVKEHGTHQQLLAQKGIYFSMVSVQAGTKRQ

Take `O=C(Nc1cccnn1)N1CCC(=Cc2cccc(Oc3ccc(OCCF)cn3)c2)CC1` [PF-9811, 4-(3-((5-(2-fluoroethoxy)pyridin-2-yl)oxy)benzylidene)-N-(pyridazin-3-yl)piperidine-1-carboxamide]: in data set [1], the Papp A→B came to 18.2 ×10⁻⁶ cm/s. Further, at FAAH [2], the “FAAH inhibition in brain in vivo” value was “completely inhibited” and the “off-targets among brain serine hydrolases in vivo” value is on record as “no detectable off-targets”. On FAAH [3], the IC50 was found to be 16 nM. Further, the “fold less potent than parent 4” value at FAAH [3] (FAAH, competitive ABPP, mouse brain proteome) is 5 fold. In addition, on MDR1, the efflux ratio came out at 2.52.
